Laboratory results taken from ChEMBL document CHEMBL1152486, “Synthesis and antitumor activity of optically active thiourea and their 2-aminobenzothiazole derivatives: a novel class of anticancer agents” (Eur J Med Chem, 2009).

How the values were obtained:
Type in all cases: functional, cell-based
[1] = Cytotoxicity against mouse EAC after 24 hrs by MTT assay; details: Ehrlich
Outline: (§1)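 Standard MTT, 24 h exposure. Cells plated at 10^4/well and allowed 24 h to attach, then exposed to 1–100 μM compound (dissolved in 0.1% DMSO, diluted in medium; vehicle controls 0.1% DMSO). MTT 1 mg/ml for 4 h at 37 °C, formazan dissolved in DMSO, absorbance read at 540 nm. IC50 taken as concentration giving 50% growth inhibition; triplicate.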

MCF7 [2] = assay: Cytotoxicity against human MCF7 cells after 24 hrs by MTT assay; outline: as §1
HeLa = assay: Cytotoxicity against human HeLa cells after 24 hrs by MTT assay; outline: as §1
MCF7 [3] = assay: Cytotoxicity against human MCF7 cells by MTT assay
Outline: (§2)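 MCF-7 time-course MTT. Cells seeded at 5 × 10^3/well and exposed to 1–50 μM compound. Percentage cytotoxicity and IC50 determined at 24, 48 and 72 h of drug incubation. MTT read-out at 540 nm after formazan solubilization in DMSO.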

MCF7 [4] = assay: Cytotoxicity against human MCF7 cells after 48 hrs by MTT assay; details: MCF7, 48 h; outline: as §2
MCF7 [5] = assay: Cytotoxicity against human MCF7 cells after 72 hrs by MTT assay; details: MCF7, 72 h; outline: as §2
MCF7 [6] = assay: DNA damaging activity in human MCF7 cells assessed as increase in tail moment after 24 hrs by alkaline comet assay
Outline: (§3)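 Alkaline comet assay in MCF-7 after 24 h exposure to 5–50 μM. About 20,000 cells embedded in 0.75% low-melt agarose over a 1.5% agarose layer. Alkaline unwinding 1 h, then electrophoresis at pH 13 for 20 min, 16 V. Ethidium bromide staining; ~50 cells scored per slide, two slides per concentration; means ± SEM.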

MCF7 [7] = assay: DNA damaging activity in human MCF7 cells assessed as elongated tail length after 24 hrs by alkaline comet assay; outline: as §3
MCF7 [8] = assay: DNA damaging activity in human MCF7 cells assessed as olive tail moment after 24 hrs by alkaline comet assay; outline: as §3
MCF7 [9] = assay: DNA damaging activity in human MCF7 cells assessed as tail DNA content after 24 hrs by alkaline comet assay; outline: as §3

Compound	IC50 [1]	IC50 (MCF7 [2])	IC50 (HeLa)	other results
Fc1cc2sc(N[C@@H]3CCCC[C@@H]3OCc3ccccc3)nc2cc1Cl	20.6 µM	Dose-dependent effect	60.8 µM	
C[C@@H](NC(=S)Nc1ccc(F)c(Cl)c1)c1ccccc1	23.6 µM	Dose-dependent effect	66.2 µM	
COc1ccc([C@@H](C)NC(=S)Nc2ccc(F)c(Cl)c2)cc1	45.6 µM	Dose-dependent effect	77.5 µM	
C[C@@H](NC(=S)Nc1ccc(F)c(Cl)c1)c1ccc(Cl)cc1	17.3 µM	Dose-dependent effect	43 µM	IC50 (MCF7 [3]): tde; IC50 (MCF7 [4]): 16.3 µM; IC50 (MCF7 [5]): 11.4 µM; Activity (MCF7 [6]): Dose-dependent effect; Activity (MCF7 [7]): Dose-dependent effect; Activity (MCF7 [8]): Dose-dependent effect; Activity (MCF7 [9]): Dose-dependent effect
Fc1ccc(NC(=S)NC2CCCCC2OCc2ccccc2)cc1Cl (stereo not drawn)	10.6 µM	Dose-dependent effect	33.8 µM	IC50 (MCF7 [3]; TDE = time-dependent effect): tde; IC50 (MCF7 [4]): 12.8 µM; IC50 (MCF7 [5]): 8.61 µM
CC(Nc1nc2cc(Cl)c(F)cc2s1)c1ccc(F)cc1 (single isomer, unassigned)	35.4 µM	Dose-dependent effect	61.9 µM	
CCCCCC[C@@H](C)Nc1nc2cc(Cl)c(F)cc2s1	24.6 µM	Dose-dependent effect	48 µM	IC50 (MCF7 [3]; TDE = time-dependent effect): tde; IC50 (MCF7 [4]): 24.8 µM; IC50 (MCF7 [5]): 15 µM
CC(Nc1nc2cc(Cl)c(F)cc2s1)C1CCCCC1 (single isomer, unassigned)	29.8 µM	Dose-dependent effect	72.5 µM	
CC(Nc1nc2cc(Cl)c(F)cc2s1)c1ccccc1 (single isomer, unassigned)	36.6 µM	Dose-dependent effect	58.9 µM	
C[C@@H](NC(=S)Nc1ccc(F)c(Cl)c1)c1ccc(F)cc1	29.9 µM	Dose-dependent effect	71.4 µM	
COc1ccc(C(C)Nc2nc3cc(Cl)c(F)cc3s2)cc1 (single isomer, unassigned)	75.4 µM	Dose-dependent effect		
C[C@@H](Nc1nc2cc(Cl)c(F)cc2s1)c1ccc(Cl)cc1	25.5 µM	Dose-dependent effect	69.7 µM	
CCCCCC[C@@H](C)NC(=S)Nc1ccc(F)c(Cl)c1	25.5 µM	Dose-dependent effect	49.1 µM	
CC[C@@H](NC(=S)Nc1ccc(F)c(Cl)c1)c1ccccc1	80.2 µM	Dose-dependent effect		
COc1cccc2c1C(=O)c1c(O)c3c(c(O)c1C2=O)C[C@@](O)(C(=O)CO)C[C@@H]3O[C@H]1C[C@H](N)[C@H](O)[C@H](C)O1 [DOXORUBICIN]	4.18 µM	Dose-dependent effect		
CCC(Nc1nc2cc(Cl)c(F)cc2s1)c1ccccc1 (single isomer, unassigned)	32.2 µM	Dose-dependent effect	53.3 µM	
